Results from different studies.
Compare with care: the assays were run in different laboratories.
Organism: Staphylococcus aureus
Effect on: microbial killing

O=C(O)c1cn(C2CC2)c2cc(N3CCNCC3)c(F)cc2c1=O  MBC (broth dilution): 0.5 µg/mL
CCCCCCCC(=O)Oc1c(C)c(O)c(C(=O)/C=C/c2ccccc2)c(OC)c1C  MBC (broth dilution; ATCC25923): > 5000 µg/mL
CC1CCN(CCCN2/C(=C/c3cc[n+](C)c4ccccc34)Sc3ccccc32)CC1.[I-]  MBC (ATCC29213): 16 µg/mL
O=C(O)CN1C(=O)/C(=C/c2ccc(-c3ccc(N(c4ccccc4)c4ccccc4)cc3)c3ccccc23)NC1=S  MBC (broth dilution; ATCC43300): > 1000 µg/mL
O=c1[nH]cc(F)c(=O)[nH]1  MBC (broth dilution; 48 h): 1 µg/mL
N#CC(=Cc1cn(-c2ccccc2)nc1-c1ccccc1)C1=NC(=O)CS1  MBC (broth dilution): 0.25 µg/mL
C=CCOc1c(C)c(O)c(C(=O)/C=C/c2ccccc2)c(OC)c1C  MBC (broth dilution; ATCC25923): > 5000 µg/mL
O=C(O)CN1C(=O)/C(=C/c2c3ccccc3c(-c3ccc(N(c4ccccc4)c4ccccc4)cc3)c3ccccc23)SC1=S  MBC (broth dilution; ATCC43300): > 1000 µg/mL
COc1c(C)c(OS(=O)(=O)c2ccc3ccccc3c2)c(C)c(OS(=O)(=O)c2ccc3ccccc3c2)c1C(=O)/C=C/c1ccccc1  MBC (broth dilution; ATCC25923): > 5000 µg/mL
CCCCCCCCCCCCCCCC#CC(=O)O  MBC: 15.6 µg/mL
COc1c(C)c(OC)c2c(c1C)OC(c1ccccc1)CC2=O (stereo not shown)  MBC (broth dilution; ATCC25923): > 5000 µg/mL
COc1cc(NC(C)CCCNC(=O)c2ccncc2C(=O)NCCCC(C)Nc2cc(OC)cc3ccc(C(C)(C)C)nc23)c2nc(C(C)(C)C)ccc2c1.Cl (stereo not shown)  MBC (ATCC43300 MRSA; drug-resistant strain): 10 to 20 µg/mL
O=C(O)CN1C(=O)/C(=C/c2ccc(-c3ccc(N(c4ccccc4)c4ccccc4)cc3)c3ccccc23)SC1=S  MBC (broth dilution; ATCC43300): > 1000 µg/mL
COc1c(C)c(OC(C)=O)c(C)c(O)c1C(=O)/C=C/c1ccccc1  MBC (broth dilution; ATCC25923): > 5000 µg/mL
O=C(O)CN1C(=O)/C(=C/c2c3ccccc3c(-c3ccc(N(c4ccccc4)c4ccccc4)cc3)c3ccccc23)NC1=S  MBC (broth dilution; ATCC6538): > 1000 µg/mL
COc1c(C)c(OC(=O)c2ccc(C)cc2)c(C)c(O)c1C(=O)/C=C/c1ccccc1  MBC (broth dilution; ATCC25923): > 5000 µg/mL
O=C1NC(=S)N/C1=C\c1c2ccccc2c(-c2ccc(N(c3ccccc3)c3ccccc3)cc2)c2ccccc12  MBC (broth dilution; ATCC6538): > 1000 µg/mL
COc1c(C)c(OS(=O)(=O)c2ccc3ccccc3c2)c(C)c(O)c1C(=O)/C=C/c1ccccc1  MBC (broth dilution; ATCC25923): > 5000 µg/mL
O=C(O)CN1C(=O)/C(=C/c2ccc(-c3ccc(N(c4ccccc4)c4ccccc4)cc3)cc2)NC1=S  MBC (broth dilution; ATCC6538): 3.9 µg/mL
CC(=O)NC[C@H]1CN(c2ccc(N3CCOCC3)c(F)c2)C(=O)O1  MBC (broth dilution; ATCC6538): > 64 µM
O=C1NC(=S)N/C1=C\c1ccc(-c2ccc(N(c3ccccc3)c3ccccc3)cc2)c2ccccc12  MBC (broth dilution; ATCC25923): > 1000 µg/mL
CCn1cc(C(=O)O)c(=O)c2cc(F)c(N3CCNCC3)cc21  MBC (broth dilution; ATCC6538): 2 µM
